IC50 and CC50 data for eleven compounds are collected here from ChEMBL document CHEMBL1143978, “Novel 1,3,4-thiadiazolium-2-phenylamine chlorides derived from natural piperine as trypanocidal agents: chemical and biological studies” (Bioorg Med Chem, 2008).

The term IC50 denotes the concentration at which inhibition is half-maximal. A high value points to weaker potency in that assay.

Molecules are shown by their SMILES.

Data set [1] relates to Trypanosoma cruzi. As to the kind of experiment: Antiparasitic activity against Trypanosoma cruzi Y epimastigote. The class given is functional, organism-based. Put shortly:
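Y-strain epimastigotes (1×10^5 cells) grown in BHI with hemin, folic acid and 5% heat-inactivated FCS at 28 °C, with or without compound. DMSO final was 0.05%, and controls contained the same DMSO. After 7 days, live parasites were counted directly in a Neubauer chamber. IC50 is the mean of triplicate experiments.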

Data set [2] can be described thus: Cytotoxicity against mouse macrophages after 72 hrs. The format is cell-based, Macrophage. To be noted: read-out: LD50. Summed up: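 Murine peritoneal macrophages seeded at 1.10⁶ cells/well in RPMI with 10% FCS and allowed to attach 24 h at 37 °C. Exposed 72 h to compounds in DMSO (final solvent at most 0.05%). Washed with PBS, trypan blue added (final 0.01%), and 200 cells counted in a Neubauer chamber for membrane permeability. IC50 is the mean of triplicate experiments.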

Data set [3] concerns Trypanosoma cruzi. As to the kind of experiment: Antiparasitic activity against Trypanosoma cruzi Y trypomastigotes. The class given is functional, organism-based.
Data set [4] has as its system Trypanosoma cruzi. As to the kind of experiment: Antiparasitic activity against Trypanosoma cruzi Y amastigotes. The class given is functional, organism-based. Summed up: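 Resident peritoneal macrophages from uninfected BALB/c mice, once adhered, infected with T. cruzi metacyclic trypomastigotes at 10:1 parasite/macrophage for 1 h at 37 °C, 5% CO2. Free parasites washed off with PBS, then 72 h with compound at […]. Methanol-fixed, Giemsa-stained. 200 cells counted in triplicate for % infected cells, amastigotes per macrophage and endocytic index.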

In the case of `O=[N+]([O-])c1cc2c(cc1CCc1sc(Nc3ccccc3)n[n+]1-c1ccccc1)OCO2`, half-maximal inhibition in data set [1] (IC50) required 40.8 µM.

Regarding `c1ccc(Nc2n[n+](-c3ccccc3)c(CCc3ccc4c(c3)OCO4)s2)cc1`, the IC50 in data set [1] stood at 83.4 µM.

With `O=[N+]([O-])c1cc2c(cc1-c1sc(Nc3ccccc3)n[n+]1-c1ccccc1)OCO2`, the IC50 in data set [1] was determined as 13.4 µM. Further, in data set [2], the CC50 at 72 h stood at 6.62 µM.

`c1ccc(Nc2n[n+](-c3ccccc3)c(-c3ccc4c(c3)OCO4)s2)cc1` displayed an IC50 in data set [1] of 113 µM.

For `C(/C=C/c1sc(Nc2ccccc2)n[n+]1-c1ccccc1)=C\c1ccc2c(c1)OCO2`, the figures for the IC50 in data set [1], in data set [3] and in data set [4] were 10.8 µM, 6.7 µM and 1.35 µM, respectively. In addition, the CC50 at 72 h in data set [2] is 38.6 µM.

Regarding `C(=C\c1sc(Nc2ccccc2)n[n+]1-c1ccccc1)/c1ccc2c(c1)OCO2`, the IC50 in data set [1] came to 4.13 µM. The CC50 at 72 h in data set [2] amounted to 1.95 µM.

Regarding `O=[N+]([O-])c1cc2c(cc1CCCCc1sc(Nc3ccccc3)n[n+]1-c1ccccc1)OCO2`, in data set [1], the IC50 was 45.2 µM.

`O=[N+]([O-])c1cc2c(cc1/C=C/c1sc(Nc3ccccc3)n[n+]1-c1ccccc1)OCO2` came in with a 50% inhibitory concentration (IC50) in data set [1] of 0.64 µM. For the same compound, the CC50 at 72 h in data set [2] turned out to be 1.08 µM.

Turning to `O=C(/C=C/C=C/c1ccc2c(c1)OCO2)N1CCCCC1` [PIPERINE], the IC50 in data set [1] was found to be 7.31 µM; in data set [4] it was 4.91 µM. In data set [2], the CC50 at 72 h is 20 µM.

Take `c1ccc(Nc2n[n+](-c3ccccc3)c(CCCCc3ccc4c(c3)OCO4)s2)cc1`: the IC50 in data set [1] was determined as 31.5 µM.

On to `O=C(Cn1ccnc1[N+](=O)[O-])NCc1ccccc1` [BENZNIDAZOLE], for which the half-inhibitory concentration (IC50) in data set [3] was 6.61 µM; in data set [4], 2.51 µM.
